Test results: ChEMBL document CHEMBL4152204, “Discovery of N-hydroxy-3-alkoxybenzamides as direct acid sphingomyelinase inhibitors using a ligand-based pharmacophore model” (Eur J Med Chem, 2018)
Calls of active or inactive are those of the source. No cut-off for these calls is given here.

What was measured:
[1] = molecular target: T1, Sphingomyelin phosphodiesterase (Homo sapiens) (UniProt P17405); experiment: Competitive inhibition of acid sphingomyelinase in human HuH7 cell lysate using varying levels of NBD-sphingomyelin as substrate at 0.5 to 5 uM after 30 mins by Lineweaver-Burk analysis; settings: in the assay text read “after 10 mins” for “after 30 mins”
T1 sequence (whole entry): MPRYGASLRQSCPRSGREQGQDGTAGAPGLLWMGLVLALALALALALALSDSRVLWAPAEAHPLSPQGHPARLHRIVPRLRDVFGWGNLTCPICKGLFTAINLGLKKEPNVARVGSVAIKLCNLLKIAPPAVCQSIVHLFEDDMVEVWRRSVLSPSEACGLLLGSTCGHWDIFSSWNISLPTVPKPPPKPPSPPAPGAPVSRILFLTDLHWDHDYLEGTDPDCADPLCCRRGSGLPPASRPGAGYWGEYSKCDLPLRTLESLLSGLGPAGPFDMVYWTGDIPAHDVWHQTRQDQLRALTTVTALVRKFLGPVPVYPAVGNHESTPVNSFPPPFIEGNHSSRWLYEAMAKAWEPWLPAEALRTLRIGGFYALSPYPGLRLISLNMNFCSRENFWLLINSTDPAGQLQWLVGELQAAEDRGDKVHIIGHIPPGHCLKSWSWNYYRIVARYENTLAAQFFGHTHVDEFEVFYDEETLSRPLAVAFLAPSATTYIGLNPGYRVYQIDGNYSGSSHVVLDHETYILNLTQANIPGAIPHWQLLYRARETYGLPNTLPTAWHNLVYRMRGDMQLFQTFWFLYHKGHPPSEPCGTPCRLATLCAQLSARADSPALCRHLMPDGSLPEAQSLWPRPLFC
Outline: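 Kinetics using the lysate ASM protocol, NBD-SM at 1.35, 1.89, 2.70, 4.54 and 13.5 µM per inhibitor level (0.5, 1.0, 5 µM); reaction stopped after 10 min; NBD-ceramide quantified by HPLC against a standard curve; Lineweaver-Burk plots by linear regression; triplicate.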

[2] = molecular target: T2, Sphingomyelin phosphodiesterase (Mus musculus) (UniProt Q04519); experiment: Inhibition of acid sphingomyelinase in mouse NIH/3T3 cells assessed as ceramide levels at 10 uM after 20 hrs by LC-MS/MS analysis relative to control; type: cell-based
T2 sequence (whole entry): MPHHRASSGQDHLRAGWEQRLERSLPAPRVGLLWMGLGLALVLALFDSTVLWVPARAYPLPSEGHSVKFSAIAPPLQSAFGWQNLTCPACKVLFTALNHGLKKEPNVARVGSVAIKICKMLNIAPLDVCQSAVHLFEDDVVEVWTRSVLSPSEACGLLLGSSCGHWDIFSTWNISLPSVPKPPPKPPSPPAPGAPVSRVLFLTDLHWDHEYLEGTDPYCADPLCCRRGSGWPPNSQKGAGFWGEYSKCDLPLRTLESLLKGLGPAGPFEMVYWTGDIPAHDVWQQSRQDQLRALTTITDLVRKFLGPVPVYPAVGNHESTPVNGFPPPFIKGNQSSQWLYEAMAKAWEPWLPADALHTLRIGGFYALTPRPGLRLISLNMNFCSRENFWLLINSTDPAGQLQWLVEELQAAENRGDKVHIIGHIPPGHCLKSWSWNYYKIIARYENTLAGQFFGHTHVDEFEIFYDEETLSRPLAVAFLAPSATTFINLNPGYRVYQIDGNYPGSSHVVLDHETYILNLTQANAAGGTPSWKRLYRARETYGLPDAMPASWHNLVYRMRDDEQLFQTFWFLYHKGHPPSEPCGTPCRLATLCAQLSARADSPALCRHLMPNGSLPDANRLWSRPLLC
Outline: (§1)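 NIH3T3 cells in DMEM with 10% FBS, 37 °C, 5% CO₂; at 90% confluence given fresh medium plus inhibitor (5, 10, 20 µM) for 20 h; total ceramides and sphingomyelin quantified by LC-MS-MS versus untreated control; mean ± SD of three independent experiments, Student's t-test.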

[3] = molecular target: T2, Sphingomyelin phosphodiesterase (Mus musculus); experiment: Inhibition of acid sphingomyelinase in mouse NIH/3T3 cells assessed as decrease in ceramide levels after 20 hrs by LC-MS/MS analysis; type: cell-based; outline: as §1
[4] = molecular target: T2, Sphingomyelin phosphodiesterase (Mus musculus); experiment: Inhibition of acid sphingomyelinase in mouse NIH/3T3 cells assessed as increase in […] level at 5 uM after 20 hrs by LC-MS/MS analysis relative to control; type: cell-based; parameters: scale not given: the % may be the effect or the level left; outline: as §1
[5] = molecular target: T2, Sphingomyelin phosphodiesterase (Mus musculus); experiment: Inhibition of acid sphingomyelinase in mouse NIH/3T3 cells assessed as increase in […] level at 20 uM after 20 hrs by LC-MS/MS analysis relative to control; type: cell-based; parameters: scale not given: the % may be the effect or the level left; outline: as §1
NIH3T3 [6] = experiment: Cytoprotective activity against UV-induced apoptosis in mouse NIH/3T3 cells assessed as late apoptotic cells at 20 uM preincubated for 20 hrs followed by UV irradiation for 5 mins and measured after 24 hrs by flow cytometric analysis (reference value: 6.4%); type: functional
NIH3T3 [7] = experiment: Cytoprotective activity against UV-induced apoptosis in mouse NIH/3T3 cells assessed as necrotic cells at 40 uM preincubated for 20 hrs followed by UV irradiation for 5 mins and measured after 24 hrs by flow cytometric analysis (reference value: 1.5%); type: functional
NIH3T3 [8] = experiment: Cytoprotective activity against UV-induced apoptosis in mouse NIH/3T3 cells assessed as viable cells at 60 uM preincubated for 20 hrs followed by UV irradiation for 5 mins and measured after 24 hrs by flow cytometric analysis (reference value: 12.6%); type: functional; settings: NIH3T3, light or radiation study, read-out: Activity
NIH3T3 [9] = experiment: Cytoprotective activity against UV-induced apoptosis in mouse NIH/3T3 cells assessed as early apoptotic cells at 60 uM preincubated for 20 hrs followed by UV irradiation for 5 mins and measured after 24 hrs by flow cytometric analysis (reference value: 79.5%); type: functional
NIH3T3 [10] = experiment: Cytoprotective activity against UV-induced apoptosis in mouse NIH/3T3 cells assessed as late apoptotic cells at 60 uM preincubated for 20 hrs followed by UV irradiation for 5 mins and measured after 24 hrs by flow cytometric analysis (reference value: 6.4%); type: functional
[11] = molecular target: T2, Sphingomyelin phosphodiesterase (Mus musculus); experiment: Inhibition of UV-induced ceramide production in mouse NIH/3T3 cells by LC-MS/MS analysis; type: cell-based
Outline: (§2)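 Ceramide in the UV-apoptosis setup: NIH3T3 cells pretreated with inhibitor 20 h, UV 315 nm 0.29 mW/cm² 5 min, further 24 h with inhibitor; ceramide quantified (pmol/mg) by LC-MS-MS; amitriptyline as positive control; mean ± SD of three independent experiments.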

NIH3T3 [12] = experiment: Inhibition of LPS-induced IL-8 production in mouse NIH/3T3 cells preincubated for 20 hrs followed by LPS-stimulation and measured after 6 hrs by ELISA; type: functional, cell-based
Outline: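 NIH3T3 cells (DMEM, 10% FBS) seeded at 2*10⁵ per well overnight, inhibitor 20 h, then LPS to 50 ng/mL for a further 6 h; IL-6 or IL-8 measured by ELISA; compared with LPS-only and control groups.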

[13] = molecular target: T2, Sphingomyelin phosphodiesterase (Mus musculus); experiment: Inhibition of UV-induced ceramide production in mouse NIH/3T3 cells assessed as ceramide level at 50 uM by LC-MS/MS analysis (reference value: 107.686 pmol/mg); type: cell-based; outline: as §2

- inhibition [1]: Active
- inhibition [2]: 37%
- inhibition [3]: Dose-dependent effect
- Activity [4]: 31.9%
- Activity [5]: 37.5%
- inhibition [11]: Dose-dependent effect
- Activity [13]: 106 pmol/mg
SMILES: CCCCCCCCCCOc1cc(C(=O)NO)ccc1OC
- Activity (NIH3T3 [6]): 8.4%
- Activity (NIH3T3 [7]): 0.1%
- viability at 60 µM (NIH3T3 [8]): 36.2%
- Activity (NIH3T3 [9]): 55.7%
- Activity (NIH3T3 [10]): 7.5%
- inhibition (NIH3T3 [12]): Dose-dependent effect
